The source made the active and inactive calls. The rule behind the calls is not given here.
Columns and labels:
[1] = Agonism at turkey erythrocyte P2Y receptor.; type: functional, Meleagris gallopavo
In short: (§1)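 Turkey erythrocytes labeled 18–24 h at 37 °C with 2-[3H]myo-inositol in inositol-free DMEM; ghosts made by hypotonic lysis (5 mM Na phosphate pH 7.4, 5 mM MgCl2, 1 mM EGTA). PLC assay: ~175 μg protein ghosts, 1 μM GTPγS, Hepes pH 7.0 medium with 424 μM CaCl2, 2 mM EGTA; 5 min, 30 °C; total [3H]inositol phosphates by anion exchange; K0.5 averaged from 3–8 curves.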

Cavia porcellus [2] = species: Cavia porcellus; experiment: Tested for relaxation of carbachol-contracted guinea pig taenia coli at 37 degree C; Less potent than or equal to ATP; type: functional
Cavia porcellus [3] = species: Cavia porcellus; experiment: Tested for contraction of guinea pig vas deferens at 37 degree C; Not active; type: functional
Oryctolagus cuniculus [4] = species: Oryctolagus cuniculus; experiment: Tested for contraction of rabbit saphenous artery produced by 1 uM alpha,beta-MeATP at 37 degree C; type: functional
Oryctolagus cuniculus [5] = species: Oryctolagus cuniculus; experiment: Tested for relaxation of carbachol-contracted rabbit mesenteric artery at 37 degree C; More potent than or equal to 2MeSATP; type: functional
Cavia porcellus [6] = species: Cavia porcellus; experiment: Tested for contraction of guinea pig isolated urinary bladder detrusor muscle at 37 degree C; Not active; type: functional; settings: Muscle tissue
Meleagris gallopavo [7] = experiment: Stimulating production of inositol phosphate in turkey erythrocyte membranes at a concentration of 100 uM; Inactive; type: functional, cell membranes; in short: as §1
Oryctolagus cuniculus [8] = species: Oryctolagus cuniculus; experiment: Tested for relaxation of carbachol-contracted rabbit mesenteric artery at 37 degree C; Not active; type: functional
Oryctolagus cuniculus [9] = species: Oryctolagus cuniculus; experiment: Tested for relaxation of carbachol-contracted rabbit aorta at 37 degree C; Not active; type: functional
Cavia porcellus [10] = species: Cavia porcellus; experiment: Tested for relaxation of carbachol-contracted guinea pig taenia coli at 37 degree C; Significantly less potent than ATP; type: functional
Cavia porcellus [11] = species: Cavia porcellus; experiment: Tested for contraction of guinea pig vas deferens at 37 degree C; Potency equal to ATP; type: functional
Cavia porcellus [12] = species: Cavia porcellus; experiment: Tested for relaxation of carbachol-contracted guinea pig taenia coli at 37 degree C; type: functional
In short: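 Carbachol-precontracted guinea pig taenia coli segments in 37 °C organ baths with oxygenated Krebs solution. Tension changes were recorded in response to increasing nucleotide concentrations. At least two determinations. Responses were expressed as % relaxation of the carbachol-induced contraction and reported as pD2. ATP was tested on every preparation.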

Oryctolagus cuniculus [13] = species: Oryctolagus cuniculus; experiment: Tested for relaxation of carbachol-contracted rabbit mesenteric artery at 37 degree C; Potency equal to 2MeSATP; type: functional
Cavia porcellus [14] = species: Cavia porcellus; experiment: Tested for contraction of guinea pig isolated urinary bladder detrusor muscle at 37 degree C; Potency equal to ATP; type: functional; settings: Muscle tissue
Oryctolagus cuniculus [15] = species: Oryctolagus cuniculus; experiment: Tested for contraction of rabbit saphenous artery produced by 1 uM alpha,beta-MeATP at 37 degree C; Potency equal to ATP; type: functional
Oryctolagus cuniculus [16] = species: Oryctolagus cuniculus; experiment: Tested for relaxation of carbachol-contracted rabbit aorta at 37 degree C; Potency equal to 2MeSATP; type: functional
Cavia porcellus [17] = species: Cavia porcellus; experiment: Tested for relaxation of carbachol-contracted guinea pig taenia coli at 37 degree C; Significantly more potent than ATP; type: functional
Cavia porcellus [18] = species: Cavia porcellus; experiment: Tested for contraction of guinea pig isolated urinary bladder detrusor muscle at 37 degree C; More potent than or equal to ATP; type: functional; settings: Muscle tissue
Oryctolagus cuniculus [19] = species: Oryctolagus cuniculus; experiment: Tested for contraction of rabbit saphenous artery produced by 1 uM alpha,beta-MeATP at 37 degree C; Not active; type: functional
Oryctolagus cuniculus [20] = species: Oryctolagus cuniculus; experiment: Tested for relaxation of carbachol-contracted rabbit mesenteric artery at 37 degree C; Significantly more potent than 2MeSATP; type: functional
Oryctolagus cuniculus [21] = species: Oryctolagus cuniculus; experiment: Tested for relaxation of carbachol-contracted rabbit mesenteric artery at 37 degree C; Less potent or equal to 2MeSATP; type: functional
Meleagris gallopavo [22] = experiment: Tested for stimulation of production of inositol phosphate in turkey erythrocyte membrane; Not active; type: functional; in short: as §1
Oryctolagus cuniculus [23] = species: Oryctolagus cuniculus; experiment: Tested for relaxation of carbachol-contracted rabbit aorta at 37 degree C; Significantly more potent than 2MeSATP; type: functional
Cavia porcellus [24] = species: Cavia porcellus; experiment: Tested for contraction of guinea pig vas deferens at 37 degree C; Significantly more potent than ATP; type: functional
Cavia porcellus [25] = species: Cavia porcellus; experiment: Tested for contraction of guinea pig isolated urinary bladder detrusor muscle at 37 degree C; 100 times more potent than ATP; type: functional; settings: Muscle tissue
Oryctolagus cuniculus [26] = species: Oryctolagus cuniculus; experiment: Tested for relaxation of carbachol-contracted rabbit aorta at 37 degree C; More potent or equal to 2MeSATP; type: functional
Cavia porcellus [27] = species: Cavia porcellus; experiment: Tested for contraction of guinea pig isolated urinary bladder detrusor muscle at 37 degree C; Significantly more potent than ATP; type: functional; settings: Muscle tissue

SMILES: N#CCCCCCCSc1nc(N)c2ncn(C3O[C@H](COP(=O)(O)O)[C@@H](O)[C@H]3O)c2n1 (stereo partly specified)
- K 0.5 [1]: 37000 nM
- Relative activity (Cavia porcellus [2]): 4.4
- Relative activity (Cavia porcellus [3]): inactive
- Relative activity (Oryctolagus cuniculus [4]): 4.5%
- Relative activity (Oryctolagus cuniculus [5]): 6.2
- Relative activity (Cavia porcellus [6]): inactive

SMILES: C=CCCCCSc1nc(N)c2ncn(C3O[C@H](CO)[C@@H](O)[C@H]3O)c2n1 (stereo partly specified)
- Activity (Meleagris gallopavo [7]): inactive

SMILES: C=CCCCCSc1nc(NC)c2ncn(C3O[C@H](COP(=O)(O)O)[C@@H](O)[C@H]3O)c2n1 (stereo partly specified)
- K 0.5 [1]: >100000 nM
- Relative activity (Oryctolagus cuniculus [8]): inactive
- Relative activity (Cavia porcellus [3]): inactive
- Relative activity (Oryctolagus cuniculus [9]): inactive
- Relative activity (Cavia porcellus [10]): Partially active
- Relative activity (Oryctolagus cuniculus [4]): 6.7%
- Relative activity (Cavia porcellus [6]): inactive

SMILES: Nc1ncnc2c1ncn2[C@@H]1O[C@H](COP(=O)(O)OP(=O)(O)OP(=O)(O)O)[C@@H](O)[C@H]1O [ADENOSINE TRIPHOSPHATE]
- K 0.5 [1]: 2800 nM
- Relative activity (Cavia porcellus [11]): 3.5
- Relative activity (Cavia porcellus [12]): 6.2
- Relative activity (Oryctolagus cuniculus [13]): 6
- Relative activity (Cavia porcellus [14]): Active
- Relative activity (Oryctolagus cuniculus [15]): Active
- Relative activity (Oryctolagus cuniculus [16]): 4.5

SMILES: C=CCCCCSc1nc(N)c2ncn(C3O[C@H](COP(=O)(O)OP(=O)(O)O)[C@@H](O)[C@H]3O)c2n1 (stereo partly specified)
- K 0.5 [1]: 4 nM
- Relative activity (Cavia porcellus [17]): 8.1

SMILES: Nc1nc(SCCCCCCCS)nc2c1ncn2C1O[C@H](COP(=O)(O)OP(=O)(O)OP(=O)(O)O)[C@@H](O)[C@H]1O (stereo partly specified)
- K 0.5 [1]: 773 nM

SMILES: C=CCCCCSc1nc(N)c2ncn(C3O[C@H](COP(=O)(O)OP(=O)(O)OP(=O)(O)O)[C@@H](O)[C@H]3O)c2n1 (stereo partly specified)
- K 0.5 [1]: 10 nM
- Relative activity (Cavia porcellus [11]): Active
- Relative activity (Cavia porcellus [18]): Active
- Relative activity (Oryctolagus cuniculus [19]): inactive
- Relative activity (Cavia porcellus [17]): 7.9
- Relative activity (Oryctolagus cuniculus [20]): 7

SMILES: Nc1ncnc2c1ncn2[C@@H]1O[C@H](COP(=O)(O)O)[C@@H](O)[C@H]1O [ADENOSINE PHOSPHATE]
- Relative activity (Cavia porcellus [3]): inactive
- Relative activity (Oryctolagus cuniculus [21]): 5
- K 0.5 (Meleagris gallopavo [22]): inactive
- Relative activity (Cavia porcellus [10]): Partially active
- Relative activity (Oryctolagus cuniculus [19]): inactive
- Relative activity (Cavia porcellus [6]): inactive
- Relative activity (Oryctolagus cuniculus [16]): 4.8

SMILES: CSc1nc(N)c2ncn([C@@H]3O[C@H](COP(=O)(O)OP(=O)(O)O)[C@@H](O)[C@H]3O)c2n1
- K 0.5 [1]: 6 nM
- Relative activity (Oryctolagus cuniculus [23]): Active
- Relative activity (Oryctolagus cuniculus [20]): Active

SMILES: N#CCCCCCCSc1nc(N)c2ncn(C3O[C@H](COP(=O)(O)OP(=O)(O)OP(=O)(O)O)[C@@H](O)[C@H]3O)c2n1 (stereo partly specified)
- K 0.5 [1]: 10 nM
- Relative activity (Cavia porcellus [17]): 8.6
- Relative activity (Oryctolagus cuniculus [4]): 9.2%
- Relative activity (Oryctolagus cuniculus [23]): 7
- Relative activity (Oryctolagus cuniculus [20]): 6.9
- Relative activity (Cavia porcellus [24]): Active
- Relative activity (Cavia porcellus [25]): Active

SMILES: Nc1nc(Cl)nc2c1ncn2[C@@H]1O[C@H](COP(=O)(O)OP(=O)(O)OP(=O)(O)O)[C@@H](O)[C@H]1O
- K 0.5 [1]: 72 nM
- Relative activity (Cavia porcellus [11]): Active
- Relative activity (Oryctolagus cuniculus [19]): inactive
- Relative activity (Oryctolagus cuniculus [13]): 6.2
- Relative activity (Cavia porcellus [17]): 7.2
- Relative activity (Cavia porcellus [14]): Active
- Relative activity (Oryctolagus cuniculus [26]): 5.8

SMILES: Nc1nc(SCCc2ccccc2)nc2c1ncn2C1O[C@H](COP(=O)(O)OP(=O)(O)OP(=O)(O)O)[C@@H](O)[C@H]1O (stereo partly specified)
- K 0.5 [1]: 30 nM
- Relative activity (Oryctolagus cuniculus [19]): inactive
- Relative activity (Cavia porcellus [17]): 7.1
- Relative activity (Oryctolagus cuniculus [23]): 6.5
- Relative activity (Oryctolagus cuniculus [20]): 6.2
- Relative activity (Cavia porcellus [24]): Active
- Relative activity (Cavia porcellus [27]): Active

From ChEMBL document CHEMBL1127060 (1993)
